Measured values: ChEMBL document CHEMBL1121744, “Synthesis and antihypertensive activity of a series of 8-substituted 1-oxa-3,8-diazaspiro[4.5]decan-2-ones” (J Med Chem, 1981)

Tests used:
[1] = system: Rattus norvegicus; test: Percentage fall in systolic blood pressure in spontaneously hypertensive rats after 3 h following 50 mg/kg p.o.; assay type: functional, Artery; conditions: route oral
Procedure, shortened: (§1)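 Male Okamoto-Aoki SHR, trained, in groups of four matched for mean systolic pressure; one group per run received water vehicle. Oral dosing in water (0.1 mL per 10 g) on two consecutive mornings. After the day-2 dose, rats were restrained at 30.0 ± 1.0 °C. Systolic pressure was read by tail cuff (inflated to 300 mmHg, first pulse) at 1–4 h. % fall is versus the untreated control group, by 1-tail t test (p ≤ 0.05).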

[2] = system: Canis familiaris; test: Change in mean arterial pressure in anesthetized dogs for a dose of 1 mg/kg; assay type: functional, Canis lupus familiaris, Artery
Procedure, shortened: (§2)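 Dogs anesthetized with sodium pentobarbital (35 mg/kg iv), femoral artery cannulated for pressure, ECG-triggered heart rate, femoral vein for dosing. Rising iv doses were given 90 min apart, and each dose is the full dose, not cumulative. Value is the maximal mean arterial pressure change 10–15 min after each dose, two dogs per compound, ±3 mmHg. Saline served as control.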

[3] = target: T1, Adrenergic receptor alpha-1 (Rattus norvegicus, UniProt P15823+P23944+P43140); test: Antagonistic potency of compound for Alpha-1 adrenergic receptor; assay type: functional
T1 sequence (P15823 whole entry): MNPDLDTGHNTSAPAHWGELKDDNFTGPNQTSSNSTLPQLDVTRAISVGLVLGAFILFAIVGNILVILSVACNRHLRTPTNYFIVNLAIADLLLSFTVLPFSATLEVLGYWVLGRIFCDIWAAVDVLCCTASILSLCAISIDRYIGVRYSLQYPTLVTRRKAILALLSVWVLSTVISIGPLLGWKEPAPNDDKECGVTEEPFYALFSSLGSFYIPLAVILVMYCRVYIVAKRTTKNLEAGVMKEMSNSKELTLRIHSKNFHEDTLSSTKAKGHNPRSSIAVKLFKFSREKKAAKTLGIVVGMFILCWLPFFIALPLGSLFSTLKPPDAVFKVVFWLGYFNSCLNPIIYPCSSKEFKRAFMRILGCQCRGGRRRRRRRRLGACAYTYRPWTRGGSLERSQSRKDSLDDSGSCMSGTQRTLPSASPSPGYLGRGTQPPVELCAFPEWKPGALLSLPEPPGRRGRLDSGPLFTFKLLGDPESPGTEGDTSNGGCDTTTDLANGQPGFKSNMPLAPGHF
T1 sequence (P23944 whole entry): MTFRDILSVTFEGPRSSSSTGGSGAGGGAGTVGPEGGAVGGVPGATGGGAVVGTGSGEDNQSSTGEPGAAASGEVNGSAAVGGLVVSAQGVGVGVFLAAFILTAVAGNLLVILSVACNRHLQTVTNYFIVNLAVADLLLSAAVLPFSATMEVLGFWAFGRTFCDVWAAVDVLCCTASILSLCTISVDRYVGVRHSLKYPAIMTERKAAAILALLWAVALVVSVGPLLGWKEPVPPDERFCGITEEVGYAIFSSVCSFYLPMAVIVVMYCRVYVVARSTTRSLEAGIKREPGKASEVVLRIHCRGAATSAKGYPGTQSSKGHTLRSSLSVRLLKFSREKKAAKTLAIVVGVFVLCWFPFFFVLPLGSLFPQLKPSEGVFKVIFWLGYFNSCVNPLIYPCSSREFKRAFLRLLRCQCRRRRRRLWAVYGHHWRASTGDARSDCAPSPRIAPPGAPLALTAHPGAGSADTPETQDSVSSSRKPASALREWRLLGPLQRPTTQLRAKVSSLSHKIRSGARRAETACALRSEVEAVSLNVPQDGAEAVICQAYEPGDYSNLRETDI
T1 sequence (P43140 whole entry): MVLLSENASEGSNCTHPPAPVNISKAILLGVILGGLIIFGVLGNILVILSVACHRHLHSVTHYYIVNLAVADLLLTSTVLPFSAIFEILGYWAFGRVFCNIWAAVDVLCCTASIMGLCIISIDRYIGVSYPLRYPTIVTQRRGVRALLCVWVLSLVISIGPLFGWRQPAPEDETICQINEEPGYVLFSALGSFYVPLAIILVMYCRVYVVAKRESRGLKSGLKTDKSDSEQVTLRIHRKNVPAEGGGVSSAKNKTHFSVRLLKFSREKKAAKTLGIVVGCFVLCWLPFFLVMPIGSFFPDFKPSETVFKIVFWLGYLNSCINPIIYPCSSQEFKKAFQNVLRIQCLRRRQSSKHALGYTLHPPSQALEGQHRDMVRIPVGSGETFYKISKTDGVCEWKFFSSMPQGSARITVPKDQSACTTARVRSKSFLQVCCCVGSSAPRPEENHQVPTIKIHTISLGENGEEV

[4] = system: Rattus norvegicus; test: Percentage fall in systolic blood pressure in spontaneously hypertensive rats after 2 hr following 50 mg/kg p.o.; assay type: functional, Artery; conditions: route oral; procedure, shortened: as §1
[5] = system: Rattus norvegicus; test: Antihypertensive activity as percentage fall in systolic blood pressure in spontaneously hypertensive rats after a period of 4 hr for a dose of 50 mg/kg po; assay type: functional, Artery; procedure, shortened: as §1
[6] = system: Canis familiaris; test: Percent inhibition of the pressor responses to 7.5 ug/kg iv phenylephrine in pentobarbital-anesthetized dogs for a dose of 0.1 mg/kg; assay type: functional; conditions: Canis lupus familiaris
Procedure, shortened: (§3)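 Pentobarbital-anesthetized dogs (35 mg/kg iv) with femoral arterial pressure recording. Epinephrine (1 μg/kg), norepinephrine (0.75 μg/kg) and phenylephrine (7.5 μg/kg) iv challenges were given about every 10 min before and after rising iv test doses, which were spaced 90 min apart. Value is % inhibition of the pressor response.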

[7] = system: Canis familiaris; test: Percent inhibition of the pressor responses to 1 ug/kg iv Epinephrine in pentobarbital-anesthetized dogs for a dose of 1 mg/kg; assay type: functional; conditions: Canis lupus familiaris; procedure, shortened: as §3
[8] = system: Canis familiaris; test: Percent inhibition of the pressor responses to 7.5 ug/kg iv phenylephrine in pentobarbital-anesthetized dogs for a dose of 1 mg/kg; assay type: functional; conditions: Canis lupus familiaris; procedure, shortened: as §3
[9] = Distribution coefficient between 1-Octanol and phosphate buffer at pH7.4; assay type: physicochemical; conditions: 1-octanol/phosphate buffer, pH 7.4
Procedure, shortened: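 Octanol/buffer distribution measured at pH 7.4 in phosphate with sodium chloride. Either HPLC (0.004 M) or shake flask.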

[10] = system: Canis familiaris; test: Change in mean arterial pressure in anesthetized dogs for a dose of 0.1 mg/kg; assay type: functional, Canis lupus familiaris, Artery; procedure, shortened: as §2
[11] = system: Rattus norvegicus; test: Antihypertensive activity as percentage fall in systolic blood pressure in spontaneously hypertensive rats after a period of 1 hr for a dose of 50 mg/kg; assay type: functional, Artery; procedure, shortened: as §1

Row | SMILES | Decrease in blood pressure [1] | MAP [2] | pA2 [3] | Decrease in blood pressure [4] | Decrease in blood pressure [5] | inhibition in vivo at 0.1 mg/kg [6] | inhibition in vivo at 1 mg/kg [7] | inhibition in vivo at 1 mg/kg [8] | logD [9] | MAP [10] | Decrease in blood pressure [11]
1 | O=C1NCC2(CCN(CCc3c[nH]c4ccccc34)CC2)O1 | 7% | -11 mmHg | 5.5 | 10% | 8% | 17% | > 100% | 84% | 1.45 | -2 mmHg | 16%
2 | CN1CC2(CCN(CC(O)C3COc4ccccc4O3)CC2)OC1=O (configuration not stated) | 14% | -13 mmHg | 4.5 | 31% | 16% | 0% | > 100% | 44% | 1.43 | 4 mmHg | 28%
